In the array DNA melting data of Ke et al. (doi:10.1101/2024.01.08.574731):

Tests used:
[1] = melting temperature; fluorescence melt of hairpins on a sequencing array, two-state fit, raised by 9.35 °C to match UV melts; details: sodium 0.088 M
Summary of the method: (§1)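 Folding enthalpy and melting temperature come from bootstrapped two-state fits to Cy3 fluorescence of library hairpins carrying annealed Cy3 and quencher oligos on a sequenced MiSeq flow cell. Imaging was done in 50 mM Na-HEPES pH 8.0, 25 mM NaCl, stepping by 2.5 °C up to 60 °C, and signals were normalised to pre-quench Cy3 and to control constructs. Results of four replicates were combined by inverse variance, and fitted temperatures were raised by 9.35 °C to match UV melts.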

[2] = folding enthalpy; higher = less favourable; fluorescence melt of hairpins on a sequencing array, two-state fit; details: sodium 0.088 M
Summary of the method: as §1

GATCCGCATGCGGATC ((((((....)))))) showed a Tm [1] of 69 °C and a folding enthalpy [2] of -30.3 kcal/mol.

Work on GTCGCCGAAAGGCCTGAC ((((((....)))..))) yielded a Tm [1] of 31.8 °C and a folding enthalpy [2] of -12.4 kcal/mol.

With GGCATACGAAAGTACGCC (((.(((....))).))) the Tm [1] was 51.8 °C and the folding enthalpy [2] was -32.1 kcal/mol.

GATTCTGGAAACGGAATC (((((.(....).))))) gave a Tm [1] of 44.4 °C and a folding enthalpy [2] of -37.2 kcal/mol.

Work on GGGTCCGAAAGGAGCCC ((((((....))).))) yielded a Tm [1] of 68.5 °C and a folding enthalpy [2] of -15.6 kcal/mol.

GATGTCGGAAACAACATC (((((.(....).))))) gave a Tm [1] of 35.7 °C and a folding enthalpy [2] of -28.9 kcal/mol.

In the case of GGTAAAGGAAACTTTGCC ((.((((....)))).)), the Tm [1] is reported as 42.6 °C and the folding enthalpy [2] is reported as -28.6 kcal/mol.

With GATCGTAGGTACGATC ((((((....)))))) the Tm [1] was 55.8 °C and the folding enthalpy [2] was -38.9 kcal/mol.

GCATGGGGAAACTCGTGC (((.(.(....).).))) gave a Tm [1] of 41 °C and a folding enthalpy [2] of -26.2 kcal/mol.

In the case of CGAACGGAAACGTCCTCG ((((((....)))..))), the Tm [1] is reported as 26.2 °C and the folding enthalpy [2] is reported as -11.4 kcal/mol.

For GTGGTCGAAAGACTACAC ((((((....)))..))), the Tm [1] was 48.2 °C and the folding enthalpy [2] was -15.7 kcal/mol.

CGAACGGAAACGTATTCG ((((((....)))..))) gave a Tm [1] of 29.1 °C and a folding enthalpy [2] of -17.7 kcal/mol.

With CGTTACGGAAACGTTACG (((.(((....))).))) the Tm [1] was 48 °C and the folding enthalpy [2] was -26.9 kcal/mol.

GAATGCGCGAAAGCGTTC (((..(((....)))))) showed a Tm [1] of 26.1 °C and a folding enthalpy [2] of -8.39 kcal/mol.

Work on GCAACCGGAAACGGTCAC (..((((....))))..) yielded a Tm [1] of 24.9 °C and a folding enthalpy [2] of -8.88 kcal/mol.

In the case of GAAACCCGAAAGGGGTTC (((.(((....))).))), the Tm [1] is reported as 59.2 °C and the folding enthalpy [2] is reported as -29 kcal/mol.

In the case of GATCATGACAATGATC ((((((....)))))), the Tm [1] is reported as 56.6 °C and the folding enthalpy [2] is reported as -40.6 kcal/mol.

Work on CGCGGAGCGTCCGCG ((((((...)))))) yielded a Tm [1] of 68.1 °C and a folding enthalpy [2] of -7.62 kcal/mol.

Sequence GTGCGCGAAAGCGCTCAC ((((((....)))..))) has a Tm [1] of 40.4 °C and a folding enthalpy [2] of -7.75 kcal/mol.

Work on GGCCCCGAAAGGGTAGCC ((((((....)))..))) yielded a Tm [1] of 60.1 °C and a folding enthalpy [2] of -23.7 kcal/mol.

With GATGAGACGAAAGTCATC (((..(((....)))))) the Tm [1] was 35.9 °C and the folding enthalpy [2] was -13.4 kcal/mol.

Work on GCTCACGAAAGTGCGAGC ((((((....)))..))) yielded a Tm [1] of 38.7 °C and a folding enthalpy [2] of -19.8 kcal/mol.

In the case of GACTTAGAAATAAGTC ((((((....)))))), the Tm [1] is reported as 43.8 °C and the folding enthalpy [2] is reported as -30 kcal/mol.

GCATGAGAAATCATGC ((((((....)))))) showed a Tm [1] of 56.4 °C and a folding enthalpy [2] of -38.7 kcal/mol.

GATCCCCAATGGGATC ((((((....)))))) gave a Tm [1] of 59.7 °C and a folding enthalpy [2] of -34.5 kcal/mol.

Work on ACTCAGAAATGAGT (((((....))))) yielded a Tm [1] of 36.7 °C and a folding enthalpy [2] of -22 kcal/mol.

With GATCCACGAAAGTGAATC (((.(((....))).))) the Tm [1] was 42.4 °C and the folding enthalpy [2] was -24.2 kcal/mol.

For GGAATCGAAAGATCTTCC ((((((....)))..))), the Tm [1] was 30.6 °C and the folding enthalpy [2] was -20.9 kcal/mol.

In the case of GATCTGGGATCAGATC ((((((....)))))), the Tm [1] is reported as 53.3 °C and the folding enthalpy [2] is reported as -40.7 kcal/mol.

GAGTCAGGAAACCGACTC (((((.(....).))))) gave a Tm [1] of 46.6 °C and a folding enthalpy [2] of -36.8 kcal/mol.

For TCACAGAAATGTGA (((((....))))), the Tm [1] was 39.8 °C and the folding enthalpy [2] was -14.6 kcal/mol.

Sequence GAGGGGCGAAAGCCGCTC (((.(((....))).))) has a Tm [1] of 69.3 °C and a folding enthalpy [2] of -30.6 kcal/mol.

GCTCGCGAAAGCGCCAGC ((((((....)))..))) showed a Tm [1] of 42.1 °C and a folding enthalpy [2] of -8.57 kcal/mol.

Sequence GGTCGGAAACGACC (((((....))))) has a Tm [1] of 68 °C and a folding enthalpy [2] of -32.3 kcal/mol.

Work on GTCCACGGAAACGCAGAC (((..((....))..))) yielded a Tm [1] of 29.1 °C and a folding enthalpy [2] of -21.3 kcal/mol.

With GATTCCGGAAACGGAATC (((((((....))))))) the Tm [1] was 64.7 °C and the folding enthalpy [2] was -42.5 kcal/mol.

For GGCAAGGGAAACCCTGCC ((((.((....)).)))), the Tm [1] was 53.2 °C and the folding enthalpy [2] was -38.6 kcal/mol.

For CGGTCGGAAACGAAGCCG ((((((....)))..))), the Tm [1] was 38.1 °C and the folding enthalpy [2] was -24.1 kcal/mol.

CGAGCGGAAACGCCTTCG ((((((....)))..))) showed a Tm [1] of 32 °C and a folding enthalpy [2] of -10.7 kcal/mol.

With GATCGAACTTTCGATC ((((((....)))))) the Tm [1] was 53.4 °C and the folding enthalpy [2] was -35.6 kcal/mol.

Work on GGCACACCGAAAGGTGCC (((..(((....)))))) yielded a Tm [1] of 52.8 °C and a folding enthalpy [2] of -14.3 kcal/mol.

GCGTCCCACGC ((((...)))) gave a Tm [1] of 56.3 °C and a folding enthalpy [2] of -25.9 kcal/mol.

Sequence GAGTACGAAAGTATCTC ((((((....))).))) has a Tm [1] of 41.9 °C and a folding enthalpy [2] of -26.8 kcal/mol.

GGCCAGAAATGGCC (((((....))))) gave a Tm [1] of 67.5 °C and a folding enthalpy [2] of -29 kcal/mol.

In the case of GATCAGGGCGCTGATC ((((((....)))))), the Tm [1] is reported as 55.4 °C and the folding enthalpy [2] is reported as -47.4 kcal/mol.

Sequence GAGGTTGGAAACAACTTC ((.((((....)))).)) has a Tm [1] of 43.4 °C and a folding enthalpy [2] of -24 kcal/mol.

GATCCTGGGTAGGATC ((((((....)))))) showed a Tm [1] of 51.3 °C and a folding enthalpy [2] of -33.4 kcal/mol.
